Measurements of several laboratories.
Compare with care: the assays were run in different laboratories.
Target: TGF-beta receptor type-2 (TGFBR2, Homo sapiens, UniProt P37173)

| Structure (SMILES) | observed | method | concentration | remaining binding [%] |
| --- | --- | --- | --- | --- |
| COc1cnc(Nc2cccc(S(N)(=O)=O)c2)nc1N1CCN(c2ccccc2)CC1 | binding | competition with immobilised ligand | 1 µM | 100 |
| F[C@@H]1CCN(c2nccc(-c3cnn4ncccc34)n2)C1 | binding | – | 1 µM | 100 |
| Cc1cnc(Nc2ccc(C(=O)N3CCC(N4CCCC4)CC3)cc2)nc1-c1cc2ccccc2s1 | binding | competition with immobilised ligand | 1 µM | 61 |
| C[C@@H](c1ccc(-n2cnc3c(N)ncnc32)cc1)N1CCc2nn(C)c(Cc3ccccc3)c2C1=O | binding | competition with immobilised ligand | 0.1 µM | 84 |
| C=CC(=O)N1CCC(C(=O)NCC(=O)N2CCN(c3nc(-c4cnc(N)nc4C(F)F)nc(N4CCOCC4)n3)CC2)CC1 | binding | competition with immobilised ligand | 1 µM | 88 |
| O=C(c1ccc(Nc2ncc(Cl)c(-c3ccc(Cl)s3)n2)cc1)N1CCC(N2CCCC2)CC1 | binding | competition with immobilised ligand | 1 µM | 100 |
| CC1CCCN1c1nccc(-c2cnn3ncccc23)n1 (stereo not drawn) | binding | – | 1 µM | 100 |
| O=C(N[C@H]1CCCCC/C=C\C2C[C@@]2(C(=O)O)NC(=O)[C@@H]2C[C@@H](Oc3ccncc3)CN2C1=O)OC1CCCC1 (stereo partly drawn) | cell-free assay | competition with immobilised ligand | 1 µM | 85 |
| C[C@H]1CCN(c2nccc(-c3cnn4ncccc34)n2)C1 | binding | – | 1 µM | 60 |
| O=C(NCC1CCOCC1)c1n[nH]cc1NC(=O)c1c(F)cccc1F | binding | competition with immobilised ligand | 1 µM | 100 |
| N[C@H]1CCN(c2nccc(-c3cnn4ncccc34)n2)C1 | binding | – | 1 µM | 86 |
| CC1=C(C#N)C(c2ccc3c(c2)c(NC(=O)c2ccccc2C)nn3C)C(C#N)=C(C)N1 | cell-free assay | competition with immobilised ligand | 1 µM | 99 |
| CN(C)c1nccc(-c2cnc3ncccn23)n1 | binding | – | 1 µM | 76 |
| O=C(O)[C@@H]1[C@@H](Cn2nnc3ccccc3c2=O)CC[C@H]1C(=O)c1ccc(OCCC2CCOCC2)cc1 | cell-free assay | competition with immobilised ligand | 1 µM | 100 |
| O=C(c1ccc(Nc2nccc(-c3cc4ccccc4s3)n2)cc1)N1CCC(N2CCCC2)CC1 | binding | competition with immobilised ligand | 1 µM | 88 |
| COc1cccc(CNC(=O)c2nc3scc(COCc4ccc(C(=O)O)cc4)c3c(=O)[nH]2)c1 | cell-free assay | competition with immobilised ligand | 1 µM | 97 |
| Nc1ncc2c(n1)-c1c([nH]c3ccc(C#CC4CC4)cc13)CCCC2 | binding | competition with immobilised ligand | 1 µM | 100 |
| COCCOc1nc(-c2ccc(Cl)nc2)nc2c1CN(C(=O)c1ncn3ccccc13)CC2 | cell-free assay | competition with immobilised ligand | 0.1 µM | 94 |
| CNC(=O)[C@@H]1CC[C@@H](n2c(-c3ccc4cnccc4c3)nc3ccc(C(=O)NCc4cccc(C(N)=O)c4)cc32)C1 | binding | competition with immobilised ligand | 1 µM | 100 |
| c1cnn2ncc(-c3ccnc(N4CCC45COC5)n3)c2c1 | binding | – | 1 µM | 36 |
| O=C1CCc2cc(Nc3cc(OC4CCOCC4)c([N+](=O)[O-])cc3Cl)ccc2N1 | cell-free assay | competition with immobilised ligand | 1 µM | 98 |
